Assay results taken from ChEMBL document CHEMBL1165950, “Design and synthesis of new potent anticancer pyrazoles with high FLT3 kinase inhibitory selectivity” (Bioorg Med Chem, 2010).

Key:
Format in all cases: functional
Details in all cases: read-out: Activity
SK-MEL-5 = test: Cytotoxicity against human SK-MEL-5 cells assessed as cell growth at 10 uM
Procedure, shortened: (§1)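 NCI-60 screen: cells grown in RPMI 1640 with 5% FBS and 2 mM L-glutamine, plated at 5000–40,000 cells/well according to doubling time, and preincubated 24 h at 37 °C, 5% CO2. The single 10 µM dose (DMSO stock) was added, then incubated 48 h. Cells were TCA-fixed and stained with 0.4% SRB, read at 515 nm, and growth % calculated against time-zero and control plates.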

UO-31 = test: Cytotoxicity against human UO31 cells assessed as cell growth at 10 uM; procedure, shortened: as §1
EKVX = test: Cytotoxicity against human EKVX cells assessed as cell growth at 10 uM
Procedure, shortened: (§2)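 Single-dose NCI-60 screen at 10 µM. Cells were grown in RPMI 1640 with 5% FBS and 2 mM L-glutamine, then treated for 48 h at 37 °C. Protein was measured by SRB staining with absorbance at 515 nm. Percentage growth was recorded, and inhibition percentage was calculated as 100 minus growth percentage.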

CCRF-CEM = test: Cytotoxicity against human CCRF-CEM cells assessed as cell growth at 10 uM; procedure, shortened: as §2
HCT-15 = test: Cytotoxicity against human HCT15 cells assessed as cell growth at 10 uM; procedure, shortened: as §2
IGROV-1 = test: Cytotoxicity against human IGROV1 cells assessed as cell growth at 10 uM; procedure, shortened: as §2
NCI-H322M = test: Cytotoxicity against human NCI-H322M cells assessed as cell growth at 10 uM; procedure, shortened: as §1
OVCAR-4 = test: Cytotoxicity against human OVCAR4 cells assessed as cell growth at 10 uM; procedure, shortened: as §1
LOX IMVI = test: Cytotoxicity against human LOXIMVI cells assessed as cell growth at 10 uM; procedure, shortened: as §1
HOP-62 = test: Cytotoxicity against human HOP62 cells assessed as cell growth at 10 uM; procedure, shortened: as §2
SK-MEL-2 = test: Cytotoxicity against human SK-MEL-2 cells assessed as cell growth at 10 uM; procedure, shortened: as §1
SF-539 = test: Cytotoxicity against human SF539 cells assessed as cell growth at 10 uM; procedure, shortened: as §1
HT-29 = test: Cytotoxicity against human HT-29 cells assessed as cell growth at 10 uM; procedure, shortened: as §2
SNB-19 = test: Cytotoxicity against human SNB19 cells assessed as cell growth at 10 uM; procedure, shortened: as §1
BT-549 = test: Cytotoxicity against human BT549 cells assessed as cell growth at 10 uM; procedure, shortened: as §2
[1] = Cytotoxicity against human […] cells assessed as cell growth at 10 uM; procedure, shortened: as §1
HCT-116 = test: Cytotoxicity against human HCT116 cells assessed as cell growth at 10 uM; procedure, shortened: as §2
DU-145 = test: Cytotoxicity against human DU145 cells assessed as cell growth at 10 uM; procedure, shortened: as §2
786-0 = test: Cytotoxicity against human 786-0 cells assessed as cell growth at 10 uM; procedure, shortened: as §2
RXF 393 = test: Cytotoxicity against human RXF393 cells assessed as cell growth at 10 uM; procedure, shortened: as §1
SNB-75 = test: Cytotoxicity against human SNB75 cells assessed as cell growth at 10 uM; procedure, shortened: as §1
MDA-MB-231 = test: Cytotoxicity against human MDA-MB-231 cells assessed as cell growth at 10 uM; procedure, shortened: as §1
MDA-MB-468 = test: Cytotoxicity against human MDA-MB-468 cells assessed as cell growth at 10 uM; procedure, shortened: as §1
SK-MEL-28 = test: Cytotoxicity against human SK-MEL-28 cells assessed as cell growth at 10 uM; procedure, shortened: as §1
HL-60(TB) = test: Cytotoxicity against human HL-60(TB) cells assessed as cell growth at 10 uM
Procedure, shortened: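 NCI 60-cell panel screen at a single concentration of 10 µM. Cells are grown in RPMI 1640 with 5% FBS and 2 mM L-glutamine and read by SRB protein staining at 515 nm. Percent growth is measured relative to time-zero and untreated controls; inhibition % is 100 minus growth %.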

KM12 = test: Cytotoxicity against human KM12 cells assessed as cell growth at 10 uM; procedure, shortened: as §1
NCI-H460 = test: Cytotoxicity against human NCI-H460 cells assessed as cell growth at 10 uM; procedure, shortened: as §1
HCC 2998 = test: Cytotoxicity against human HCC2998 cells assessed as cell growth at 10 uM; procedure, shortened: as §2
U-251 = test: Cytotoxicity against human U251 cells assessed as cell growth at 10 uM; procedure, shortened: as §1
A549 = test: Cytotoxicity against human A549 cells assessed as cell growth at 10 uM; procedure, shortened: as §2
M14 = test: Cytotoxicity against human M14 cells assessed as cell growth at 10 uM; procedure, shortened: as §1

Cc1cc(O)cc(-c2nn(CC#N)cc2-c2ccnc(-c3ccc(C#N)cc3)c2)c1
growth at 10 µM (SK-MEL-5): 58.4%
growth at 10 µM (UO-31): 60.1%
growth at 10 µM (EKVX): 79.1%
growth at 10 µM (CCRF-CEM): 81.2%
growth at 10 µM (HCT-15): 70.4%
growth at 10 µM (IGROV-1): 77.3%
growth at 10 µM (NCI-H322M): 97.4%
growth at 10 µM (OVCAR-4): 79.5%
growth at 10 µM (LOX IMVI): 81.9%
growth at 10 µM (HOP-62): 85.4%
growth at 10 µM (SK-MEL-2): 78.5%
growth at 10 µM (SF-539): 76%
growth at 10 µM (HT-29): 66.3%
growth at 10 µM (SNB-19): 85.2%
growth at 10 µM (BT-549): 84.8%
growth at 10 µM [1]: 70.2%
growth at 10 µM (HCT-116): 65.7%
growth at 10 µM (DU-145): 96.3%
growth at 10 µM (786-0): 77.9%
growth at 10 µM (RXF 393): 59.4%
growth at 10 µM (SNB-75): 46.3%
growth at 10 µM (MDA-MB-231): 67%
growth at 10 µM (MDA-MB-468): 33.7%
growth at 10 µM (SK-MEL-28): 88.3%
growth at 10 µM (HL-60(TB)): 56.2%
growth at 10 µM (KM12): 95.6%
growth at 10 µM (NCI-H460): 104%
growth at 10 µM (HCC 2998): 92%
growth at 10 µM (U-251): 91.5%
growth at 10 µM (A549): 83.2%
growth at 10 µM (M14): 90.3%
